# An excerpt weighted towards active compounds, which were near 2.3% of everything screened.
# TRPC6 inh: mouse TRPC6 channel inhibition. Q61143. B-score at 10 µM. actives 1.1% (n = 310,000). HEK293-TRPC6, membrane potential dye, ACh-evoked depolarization; hits give low values;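 active = B-score under library mean minus 3 SD, initial fluorescence not abnormally high, positive integrated signal ratio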;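 also: B-score derived from integrated fluorescence ratio over the kinetic read; more negative B-score means stronger inhibition of depolarization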
# Target sequence (Q61143 whole entry, looked up): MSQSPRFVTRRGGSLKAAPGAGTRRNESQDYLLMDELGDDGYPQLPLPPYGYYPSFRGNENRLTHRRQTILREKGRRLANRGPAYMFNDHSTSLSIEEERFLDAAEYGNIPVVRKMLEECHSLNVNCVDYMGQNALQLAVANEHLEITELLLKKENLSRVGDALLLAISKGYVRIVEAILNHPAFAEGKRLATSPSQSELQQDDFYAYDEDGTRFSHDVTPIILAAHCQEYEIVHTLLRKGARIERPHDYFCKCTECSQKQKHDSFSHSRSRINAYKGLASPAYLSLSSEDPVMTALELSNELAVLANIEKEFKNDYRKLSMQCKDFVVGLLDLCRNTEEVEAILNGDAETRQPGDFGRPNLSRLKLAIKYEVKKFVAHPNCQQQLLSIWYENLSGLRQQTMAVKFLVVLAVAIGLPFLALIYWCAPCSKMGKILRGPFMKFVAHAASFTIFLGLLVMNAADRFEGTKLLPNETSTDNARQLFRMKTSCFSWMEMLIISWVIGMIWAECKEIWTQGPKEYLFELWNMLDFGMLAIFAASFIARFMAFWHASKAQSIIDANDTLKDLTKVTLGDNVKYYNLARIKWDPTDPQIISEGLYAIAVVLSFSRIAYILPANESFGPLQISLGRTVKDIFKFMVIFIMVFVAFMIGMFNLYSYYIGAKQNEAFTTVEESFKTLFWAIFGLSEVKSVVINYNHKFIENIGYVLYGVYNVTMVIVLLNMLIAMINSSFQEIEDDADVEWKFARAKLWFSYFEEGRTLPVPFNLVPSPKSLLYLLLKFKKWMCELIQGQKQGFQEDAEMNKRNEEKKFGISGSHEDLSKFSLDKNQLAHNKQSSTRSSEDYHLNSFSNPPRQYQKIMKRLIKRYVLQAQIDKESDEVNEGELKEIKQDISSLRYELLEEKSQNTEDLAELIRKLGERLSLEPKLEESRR
# TRPC4 act: activators of mouse TRPC4 channel | Q9QUQ5 | B-score at 10 µM | actives 0.49% (n = 310,000) | HEK293 TRPC4beta/mu-opioid, Fluo4 calcium fluorescence; hits give high values;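 active = B-score above 5 SD of library B-scores, and initial fluorescence ratio not above library mean plus 5 SD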;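 also: positive B-score marks a calcium rise read as TRPC4 activation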
#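 System: HEK293 cells stably co-expressing mouse TRPC4beta and mu-opioid receptor; Schedule: Fluo4 dye loading 45 min at room temperature, 110 s recording; Detection: Fluo4 fluorescence, kinetic; Evaluation: B-scored integrated calcium fluorescence ratio; Controls: buffer (low) and maximal DAMGO (high).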
# TRPC4 block: TRPC4 (mouse) channel inhibition; actives 0.39% (n = 300,000); AID 2247; Q9QUQ5; B-score at 10 µM; HEK293 TRPC4beta/mu-opioid, DAMGO-evoked Fluo4 calcium flux; hits give low values;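 active = B-score over 3 SD under the library average, no early fluorescence shift, positive overall ratio signal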
#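 Assay system – HEK293 line stably carrying TRPC4beta and mu-opioid receptor · Doses – single dose · Detection – Fluo4 calcium-dye fluorescence, kinetic read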
# TRPC6 act: mouse TRPC6 channel activation; Q61143; HEK293-TRPC6 membrane potential dye fluorescence; hits give high values; B-score at 10 µM; actives 0.13% (n = 310,000); AID 2550;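 active = B-score of the integrated fluorescence ratio above library mean plus 3 SD, and starting fluorescence ratio within library mean plus 5 SD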;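 also: higher score means more depolarization so channel activation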
# TRPC4 PAM: allosterically enhances the mouse TRPC4 cation channel | Q9QUQ5 | HEK293 TRPC4beta/mu-opioid, DAMGO EC20, Fluo-4 Ca2+ flux; hits give high values | B-score at 10 µM | actives 0.42% (n = 310,000);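 active = B-score of calcium response area above 5 SD of library B-scores, with initial fluorescence ratio within 5 SD of library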;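 also: B-score of integrated fluorescence ratio over time as area under calcium response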
# * hit, by the source's call; i = inactive.
SMILES,TRPC6 inh,TRPC4 act,TRPC4 block,TRPC6 act,TRPC4 PAM
Cc1ccc(CNC(=O)c2cc3c(=O)n4ccccc4nc3n(Cc3ccco3)c2=N)cc1,i,i,i,i,i
CCCCc1nc(N2CCOCC2)c(C#N)c2c1CCCC2,i,i,-6*,i,i
O=C(NNC(=S)NC(=O)c1cccc([N+](=O)[O-])c1)c1ccc(O)cc1,i,i,i,i,i
CCc1ccc(CNc2ccc3c(c2)ncn3CC)cc1,-5*,i,i,i,i
CCOc1ccc(NS(=O)(=O)c2ccc(C(=O)NCc3ccncc3)cc2)cc1,i,i,i,i,i
COc1cc(/C=C(/C#N)C(=O)c2c(C)[nH]c3ccccc23)ccc1OCC#N,i,i,i,i,10*
CCCNC(=S)N1CCN(C(c2ccccc2)c2ccccc2)CC1,i,i,i,i,i
COC(=O)C1=C(C)N(Cc2ccccc2)C(=O)N[C@H]1c1ccccc1,i,i,i,i,i
C=CCN1C(=O)C2C(C(=O)NC3CCCC3)C3(C)C=CC2(O3)C1C(=O)NC1CCCC1 (stereo not given),i,i,i,i,i
CCCNC(=O)OCCC12CC3CC(CC(C3)C1)C2,i,i,i,i,10*
Cc1oc2c(c1C(=O)O)C(=O)c1ccccc1C2=O,i,i,i,i,i
Fc1ccccc1COc1ccc(Br)cc1CNCC1CCCO1 (stereo not given),i,i,-6*,i,i
CCCCn1c(N)c(N(CCOC)C(=O)c2ccc(-c3ccc(C(C)=O)cc3)o2)c(=O)[nH]c1=O,i,i,i,i,92*
O=c1c(N=Nc2ccc(O)cc2)c(-c2ccccc2)[nH]n1-c1ccc([N+](=O)[O-])cc1,i,i,i,i,i
O=S(=O)(Cc1ccccc1)N1CCNCC1,i,i,i,i,i
CCOC(=O)[C@H]1NN=C(C(=O)OC)[C@@H]1c1ccccc1,i,i,i,i,i
CCOc1ccc(-c2c(C(=O)N/N=C/c3ccc(OC(C)C)cc3)nnn2-c2nonc2N)cc1,i,i,i,i,i
CCN(CC1COc2ccccc2O1)C(=S)NCCCN(C)C (stereo not given),i,i,i,i,12*
CNc1nc(SCc2ccccc2Cl)nc2c1CCCC2,i,i,-6*,i,i
Cc1ccc(C2(O)CN(c3ccccc3)C3=[N+]2CCS3)cc1 (stereo not given),i,43*,-7*,i,i
O=C(N/N=C/c1ccc(F)cc1)c1cccc(NC(=O)c2ccccc2Cl)c1,i,i,i,i,i
COc1ccc(C(CNc2ncnc3sccc23)N(C)C)cc1OC (stereo not given),i,45*,i,i,i
O=C1CC(N2CCN(c3nc4ccccc4s3)CC2)C(=O)N1c1ccc(F)cc1 (stereo not given),i,i,i,i,14*
CCC(C)(C)NC(=O)C(c1sccc1C)N(Cc1ccco1)C(=O)c1csnn1 (stereo not given),-5.8*,i,i,i,i
CCCc1ccc2oc(C(=O)NCc3nnc(C)o3)c(C)c2c1,i,i,i,i,i
SMILES,TRPC6 inh,TRPC4 act,TRPC4 block,TRPC6 act,TRPC4 PAM
Cc1cccc(-c2nnc(SC(C)C(=O)N3CCOCC3)o2)c1 (stereo not given),i,i,i,i,i
O=[N+]([O-])c1ccccc1CN1CCN(Cc2c[nH]c3ccccc23)CC1,i,i,-7*,i,i
CCCN(CCC(=O)Nc1cc(OC)cc(OC)c1)CC1CC1,i,162*,i,i,i
CC(=O)/C=C1/C(=O)Nc2ccccc21,i,i,-5*,i,i
Cc1cc(S(=O)(=O)NC2CCN(Cc3ccccc3)CC2)c(C)cc1Cl,i,i,i,i,20*
C=CCNCCCOc1ccc(Cl)cc1Br,i,i,i,i,16*
CC(C)C[C@H](NC(=O)OC(C)(C)C)C(=O)N[C@@H](CO)[C@H](O)[C@@H]1C[C@@H]1C(=O)N(C)C,i,i,i,i,i
Cc1c(C(=O)NCCc2ccccc2)oc2ccccc12,i,i,i,i,22*
Cc1oc2c(c1C(=O)c1ccccc1)C(=O)C(=O)c1ccccc1-2,i,i,-6*,i,i
CCCCOc1c(Cl)cc(CNC(C)(C)CO)cc1OCC,i,i,i,i,i
CCN1CCN(c2ccc(S(=O)(=O)N3CCCCC3)cc2NC(=O)c2cccc(C(F)(F)F)c2)CC1,i,i,i,i,29*
O=C(N/N=C/c1cccc(F)c1)NC1CCCCC1,i,i,i,i,12*
CCOc1ccccc1CNC(=O)Cn1ccc2cc(S(=O)(=O)N3CCCC3)ccc21,i,i,i,i,i
CCN(CC)c1ccc(C(=O)NC(=S)Nc2cc(S(=O)(=O)N3CCOCC3)ccc2-n2cncn2)cc1,i,i,i,i,i
Fc1ccccc1Nc1nc2ccccc2o1,i,i,i,i,i
OC1(c2ccc(Cl)cc2)CN(c2ccccc2)C2=[N+]1CCS2 (stereo not given),i,75*,i,i,i
Cc1ccc(-c2nn(CCC(N)=O)c(=O)c3ccccc23)cc1,i,i,i,i,i
c1ccc2c(-c3[nH]ncc3CNCCCn3ncc4ccccc43)cccc2c1,i,64*,i,i,i
Cc1ccc(SCCC(=O)N(C)CC(=O)Nc2c(C)cccc2C)cc1,i,i,i,i,i
CCOc1cc(CNC2CCCC2)cc(Cl)c1OCc1ccccc1,i,i,-6*,i,i
Cc1onc(-c2ccccc2Cl)c1C(=O)N1CCN(C/C=C/c2ccccc2)CC1,i,101*,i,i,i
Cc1ccc(CNC(=O)C2CCC(=O)N(C3CC3)C2)cc1 (stereo not given),i,i,i,i,i
